High-throughput results deposited in PubChem by The Scripps Research Institute Molecular Screening Center.
UHRF1 binding: UHRF1 methylated DNA binding inhibitors, primary screen, counter-screen for MBD2 inhibitor project, biochemical, TR-FRET, human UHRF1, single concentration; E3 ubiquitin-protein ligase UHRF1 (Homo sapiens), Q96T88; UHRF1 binding to methylated oligo; inhibition, % at 4.4 µM; actives 0.75% (n = 370,000); AID 687016, 2013; in the data active means inhibition above about 21%;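 further: UHRF1 SRA domain binding a hemimethylated CpG hairpin DNA probe; 0% = median of test compound wells and 100% = reference inhibitor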
Target sequence (Q96T88 whole entry, looked up, the tested form may be a part): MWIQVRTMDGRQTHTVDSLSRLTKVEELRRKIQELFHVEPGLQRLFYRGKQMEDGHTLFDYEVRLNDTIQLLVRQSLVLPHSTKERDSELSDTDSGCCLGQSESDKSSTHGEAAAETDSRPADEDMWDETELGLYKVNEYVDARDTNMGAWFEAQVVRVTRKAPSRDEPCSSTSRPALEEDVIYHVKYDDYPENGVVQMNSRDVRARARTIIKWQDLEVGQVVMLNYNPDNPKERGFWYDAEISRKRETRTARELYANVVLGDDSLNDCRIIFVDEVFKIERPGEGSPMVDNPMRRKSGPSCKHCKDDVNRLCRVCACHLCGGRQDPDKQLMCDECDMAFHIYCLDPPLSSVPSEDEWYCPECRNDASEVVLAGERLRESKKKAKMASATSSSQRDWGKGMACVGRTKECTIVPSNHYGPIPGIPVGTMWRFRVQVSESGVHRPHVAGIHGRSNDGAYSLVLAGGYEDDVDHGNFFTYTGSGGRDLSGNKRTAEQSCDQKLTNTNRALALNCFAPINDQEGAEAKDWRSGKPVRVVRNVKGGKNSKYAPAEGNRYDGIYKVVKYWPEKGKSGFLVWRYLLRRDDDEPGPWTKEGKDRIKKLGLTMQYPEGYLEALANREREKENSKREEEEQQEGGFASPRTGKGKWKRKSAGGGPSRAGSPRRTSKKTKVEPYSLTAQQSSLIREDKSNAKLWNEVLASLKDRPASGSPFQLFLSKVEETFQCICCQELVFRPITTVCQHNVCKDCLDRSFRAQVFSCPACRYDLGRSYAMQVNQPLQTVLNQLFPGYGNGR
TDP2 absorb: human TDP2 enzyme inhibitors, primary screen, biochemical, epi absorbance, recombinant enzyme; inhibition, % at 12.8 µM; AID 720702, 2013; actives 0.34% (n = 370,000); T5PNP hydrolysis, p-nitrophenol absorbance 415 nm;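 active means inhibition above the mean of all tested compounds plus 3 SD, set per campaign, cut at about 25% in these data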;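 further: 0% = DMSO with enzyme and 100% = buffer with substrate but no TDP2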
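Assay system: recombinant human TDP2 / Reagent: T5PNP substrate at 5 mM, a TopII-DNA adduct mimic / Measured by: epi absorbance from released p-nitrophenol / Evaluation: % inhibition relative to enzyme-containing and enzyme-free wells / Control set: enzyme-free and DMSO wells / Replicates: each compound tested once, singlicate / Schedule: enzyme reaction with compound for 2 h at 37 °C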
LEDGF integ inh: blockers of LEDGF/p75-dependent integrase strand transfer – biochemical, TR-FRET, high throughput, primary screen. HIV-1 integrase (with human LEDGF/p75). TR-FRET IN-LEDGF/p75 DNA integration, Eu/Cy5. inhibition, % at 3.7 µM. actives 0.64% (n = 370,000). AID 743269, 2014;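 active means inhibition above the screen-wide mean plus 3 SD, cut at about 13% in these data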;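 further: signal is the Cy5 over europium emission ratio at 671 and 618 nm; 0% = plate median of compound wells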
MBD2 inh: inhibitors of MBD2 binding to methylated DNA, primary screen, biochemical, TR-FRET, DNA-binding domain, human | Methyl-CpG-binding domain protein 2 (Homo sapiens), Q9UBB5 | AID 686964, 2013 | inhibition, % at 4.4 µM | MBD2 binding to methylated oligonucleotide | actives 0.31% (n = 370,000); in the data active means inhibition above about 13%
IN multimer up: HIV-1 IN multimer formation enhancers, counter-screen for LEDGF/p75 integration inhibitor project, biochemical, TR-FRET | shares compounds with LEDGF integ inh | TR-FRET HIV-1 integrase multimerization | activation, % at 7.7 µM | actives 17% (n = 2,000); in the data active means activation above about 8.9%
TRFRET interf: TR-FRET optical interference artefacts, confirmation, artefact control for LEDGF/p75-dependent integration inhibitor project, biochemical, HIV-1 IN multimerization; shares compounds with LEDGF integ inh; AID 1053135, 2014; 2,000 tested, under 10 active; inhibition, % at 7.7 µM; TR-FRET optical interference counterscreen;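 active means inhibition above the mean over all tested compounds plus 3 SD, which no compound reached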;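 further: 0% = integrase with antibodies and DMSO and 100% = antibodies without integrase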
LEDGF integ conf: inhibitors of HIV-1 IN-LEDGF/p75 DNA integration, confirmation, biochemical, TR-FRET. TR-FRET LEDGF/p75-dependent HIV-1 integration. actives 36% (n = 2,000). shares compounds with LEDGF integ inh. inhibition, % at 3.7 µM; in the data active means inhibition above about 14%
* marks the source's active call; other numbers are inactive results; . = no result given; ! = repeats disagree. The list is not random: actives were taken first. Their share in the collection is about 1.6%.

SMILES	UHRF1 binding	TDP2 absorb	LEDGF integ inh	MBD2 inh	IN multimer up	TRFRET interf	LEDGF integ conf
COc1ccc(C(C)NC(=O)c2ccccc2Br)cc1OC (stereo not drawn)	-1.3	2.3	-1.5	-3.4	.	.	.
Cc1ccc(NC(=O)Nc2ccc3c(c2)[C@]2(CC(=O)N(CC(C)C)C2c2ccccc2)C(=O)N3C)cc1Cl (stereo partly drawn)	8.6	-4.1	1.8	4.5	.	.	.
CCOC(=O)c1c(N)sc(N)c1C(=O)OCC	-0.6	-13.8	-0.4	-3.6	.	.	.
CC(C)(C)c1ccc(C(=O)N/C(=C\c2ccco2)C(=O)Nc2ccccc2C(=O)O)cc1	16.1	-0.9	20.0*	6.4	1.9	-9.7	25.5*
COc1cccc(=O)c2c(C)n(-c3ccc(C(=O)O)cc3)c(C)c12	16.4	18.6	17.4*	2.8	4.1	-14.4	22.9*
COCCNC(=O)CSC1=N/C(=C/c2ccc(Cl)c(Cl)c2)C(=O)N1c1ccccc1F	0.9	-3.7	91.5*	2.3	0.0	0.0	-3.0
CCCOC(=O)Nc1nc2ccccc2o1	-0.4	-5.4	0.6	-1.7	.	.	.
O=C1/C(=C/c2ccco2)CCc2ccccc21	3.2	5.0	5.6	-0.8	.	.	.
Cc1cc(-c2csc(N)n2)c(C)n1C	5.6	8.4	21.6*	11.3	7.4	-26.4	53.0*
Cc1c(Nc2nc3ccccc3nc2N2CCN(c3ccccc3)CC2)c(=O)n(-c2ccccc2)n1C	1.7	-13.8	0.6	-6.1	.	.	.
O=C(c1coc(=O)c(Br)c1)N1CCCc2ccccc21	14.4	1.2	19.0*	5.7	-0.7	3.8	17.4*
CN(c1cccnc1)c1ccc(NC(=O)CCc2c[nH]c3ccccc23)cc1Br	-2.1	2.3	-3.8	1.9	.	.	.
CCC1(C)Cc2c(sc(NC(=S)NC(=O)c3ccccc3)c2C#N)CO1 (stereo not drawn)	1.4	-6.1	-2.1	3.2	.	.	.
Cc1cc(Nc2nc3ccccc3nc2Cl)n(-c2ccc([N+](=O)[O-])cc2)n1	-3.4	-9.7	81.7*	2.3	0.5	-2.4	-1.1
C=CCN1[C@H](Cc2ccccc2)COc2cc(F)ccc2S1(=O)=O	-3.6	2.9	3.8	2.8	.	.	.
Cc1ccc(-n2c(SCC(=O)Nc3ccc(S(=O)(=O)Nc4cc(C)nc(C)n4)cc3)nnc2-c2cccs2)cc1	0.9	6.4	2.0	-5.7	.	.	.
COC(=O)CSc1nnnn1-c1cccc2ccccc12	-1.4	23.3	22.7*	2.5	-1.0	5.2	1.6
COc1cccc(C(=O)Nc2nc(-c3ccccc3)c(-c3ccccc3)o2)c1	-1.4	-2.1	13.9*	-1.7	0.4	-2.1	18.7*
COc1ccccc1CCC[C@H](CCS(=O)(=O)C(C)C)CC1CCCCC1	5.3	9.8	-1.4	2.6	.	.	.
O=[N+]([O-])c1c(NCCCO)cc(SCc2ccco2)c2nonc12	34.5*	21.3	38.1*	7.2	4.5	-22.7	1.0
CCN(Cc1ccc(NC(C)=O)cc1)CC1CCCN(CCc2cccc(OC)c2)C1 (stereo not drawn)	-0.4	2.4	63.2*	-3.5	-0.5	2.6	0.0
